Assay results published in ChEMBL document CHEMBL3734675, “Synthesis, antimycobacterial and antibacterial activity of fluoroquinolone derivatives containing an 3-alkoxyimino-4-(cyclopropylanimo)methylpyrrolidine moiety” (2015).

Key:
Type in all cases: functional
[1] = system: Mycobacterium tuberculosis; experiment: Antimycobacterial activity against Mycobacterium tuberculosis H37Rv ATCC 27294 incubated for 7 days by microplate Alamar Blue assay; settings: H37Rv ATCC 27294, 168 h
Outline: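 Fluorescence read-out. MIC is the lowest concentration that reduces fluorescence by at least 90% relative to the mean of replicate bacterium-only controls. Isoniazid and rifampicin were included as reference drugs.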

Escherichia coli [2] = experiment: Antibacterial activity against Escherichia coli ATCC 25922 after 18 to 24 hrs by two-fold serial dilution method
Outline: (§1)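 Twofold serial dilution in agar media against Gram-positive and Gram-negative strains. Plates incubated at 35 °C for 18–24 h. MIC read as the lowest compound concentration giving complete inhibition of bacterial growth.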

Escherichia coli [3] = experiment: Antibacterial activity against extended-spectrum beta-lactamase producing Escherichia coli 14-1 after 18 to 24 hrs by two-fold serial dilution method; outline: as §1
Escherichia coli [4] = experiment: Antibacterial activity against extended-spectrum beta-lactamase producing Escherichia coli 14-2 after 18 to 24 hrs by two-fold serial dilution method; outline: as §1
Escherichia coli [5] = experiment: Antibacterial activity against Escherichia coli 14-1 after 18 to 24 hrs by two-fold serial dilution method; outline: as §1
Escherichia coli [6] = experiment: Antibacterial activity against Escherichia coli 14-2 after 18 to 24 hrs by two-fold serial dilution method; outline: as §1
Klebsiella pneumoniae [7] = experiment: Antibacterial activity against extended-spectrum beta-lactamase producing Klebsiella pneumoniae 14-17 after 18 to 24 hrs by two-fold serial dilution method; outline: as §1
Klebsiella pneumoniae [8] = experiment: Antibacterial activity against extended-spectrum beta-lactamase producing Klebsiella pneumoniae 14-18 after 18 to 24 hrs by two-fold serial dilution method; outline: as §1
Klebsiella pneumoniae [9] = experiment: Antibacterial activity against extended-spectrum beta-lactamase producing Klebsiella pneumoniae 14-19 after 18 to 24 hrs by two-fold serial dilution method; outline: as §1
Klebsiella pneumoniae [10] = experiment: Antibacterial activity against Klebsiella pneumoniae 14-1 after 18 to 24 hrs by two-fold serial dilution method; outline: as §1
Klebsiella pneumoniae [11] = experiment: Antibacterial activity against Klebsiella pneumoniae 14-2 after 18 to 24 hrs by two-fold serial dilution method; outline: as §1
Klebsiella pneumoniae [12] = experiment: Antibacterial activity against Klebsiella pneumoniae 14-3 after 18 to 24 hrs by two-fold serial dilution method; outline: as §1
Klebsiella pneumoniae [13] = experiment: Antibacterial activity against Klebsiella pneumoniae 14-4 after 18 to 24 hrs by two-fold serial dilution method; outline: as §1
Pseudomonas aeruginosa [14] = experiment: Antibacterial activity against Pseudomonas aeruginosa ATCC 27853 after 18 to 24 hrs by two-fold serial dilution method; outline: as §1
Pseudomonas aeruginosa [15] = experiment: Antibacterial activity against Pseudomonas aeruginosa 14-9 after 18 to 24 hrs by two-fold serial dilution method; outline: as §1
Pseudomonas aeruginosa [16] = experiment: Antibacterial activity against Pseudomonas aeruginosa 14-14 after 18 to 24 hrs by two-fold serial dilution method; outline: as §1
Pseudomonas aeruginosa [17] = experiment: Antibacterial activity against Pseudomonas aeruginosa 14-15 after 18 to 24 hrs by two-fold serial dilution method; outline: as §1
Pseudomonas aeruginosa [18] = experiment: Antibacterial activity against Pseudomonas aeruginosa 14-16 after 18 to 24 hrs by two-fold serial dilution method; outline: as §1
Staphylococcus aureus [19] = experiment: Antibacterial activity against Staphylococcus aureus CMCC 26003 after 18 to 24 hrs by two-fold serial dilution method; outline: as §1
Staphylococcus aureus [20] = experiment: Antibacterial activity against methicillin-sensitive Staphylococcus aureus 14-1 after 18 to 24 hrs by two-fold serial dilution method; outline: as §1
Staphylococcus aureus [21] = experiment: Antibacterial activity against methicillin-sensitive Staphylococcus aureus 14-3 after 18 to 24 hrs by two-fold serial dilution method; outline: as §1
Staphylococcus aureus [22] = experiment: Antibacterial activity against methicillin-sensitive Staphylococcus aureus 14-4 after 18 to 24 hrs by two-fold serial dilution method; outline: as §1
Staphylococcus aureus [23] = experiment: Antibacterial activity against methicillin-resistant Staphylococcus aureus 14-4 after 18 to 24 hrs by two-fold serial dilution method
Outline: (§2)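 Agar media, standard twofold serial dilution. MIC is the lowest concentration giving complete inhibition of bacterial growth after incubation at 35 °C for 18–24 h. Ciprofloxacin and levofloxacin were run as comparators.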

Staphylococcus aureus [24] = experiment: Antibacterial activity against methicillin-resistant Staphylococcus aureus 14-5 after 18 to 24 hrs by two-fold serial dilution method; outline: as §2
[25] = system: Staphylococcus epidermidis; experiment: Antibacterial activity against methicillin-sensitive Staphylococcus epidermidis 14-2 after 18 to 24 hrs by two-fold serial dilution method; outline: as §1
[26] = system: Staphylococcus epidermidis; experiment: Antibacterial activity against methicillin-resistant Staphylococcus epidermidis 14-21 after 18 to 24 hrs by two-fold serial dilution method; outline: as §2
[27] = system: Staphylococcus epidermidis; experiment: Antibacterial activity against methicillin-resistant Staphylococcus epidermidis 14-22 after 18 to 24 hrs by two-fold serial dilution method; outline: as §2
[28] = system: Staphylococcus epidermidis; experiment: Antibacterial activity against methicillin-resistant Staphylococcus epidermidis 14-37 after 18 to 24 hrs by two-fold serial dilution method; outline: as §2
[29] = system: Staphylococcus epidermidis; experiment: Antibacterial activity against methicillin-resistant Staphylococcus epidermidis 14-39 after 18 to 24 hrs by two-fold serial dilution method; outline: as §2
Streptococcus pneumoniae = experiment: Antibacterial activity against methicillin-resistant Streptococcus pneumoniae ATCC 19615 after 18 to 24 hrs by two-fold serial dilution method; outline: as §2
Enterococcus faecium [30] = experiment: Antibacterial activity against Enterococcus faecium 14-2 after 18 to 24 hrs by two-fold serial dilution method; outline: as §1
Enterococcus faecium [31] = experiment: Antibacterial activity against Enterococcus faecium 14-5 after 18 to 24 hrs by two-fold serial dilution method; outline: as §1
Enterococcus faecium [32] = experiment: Antibacterial activity against Enterococcus faecium 14-6 after 18 to 24 hrs by two-fold serial dilution method; outline: as §1
Enterococcus faecalis [33] = experiment: Antibacterial activity against Enterococcus faecalis 14-1 after 18 to 24 hrs by two-fold serial dilution method; outline: as §1
Enterococcus faecalis [34] = experiment: Antibacterial activity against Enterococcus faecalis 14-2 after 18 to 24 hrs by two-fold serial dilution method; outline: as §1

CC1(CNC2CC2)CN(c2nc3c(cc2F)c(=O)c(C(=O)O)cn3-c2nc(N)c(F)cc2F)C/C1=N/OCc1ccccc1 (centres undefined)
4 µg/mL: MIC (Staphylococcus aureus [22])
128 µg/mL: MIC (Klebsiella pneumoniae [12]) | MIC (Pseudomonas aeruginosa [14]) | MIC (Pseudomonas aeruginosa [15]) | MIC (Pseudomonas aeruginosa [16]) | MIC (Pseudomonas aeruginosa [17]) | MIC [27] | MIC [29] | MIC (Enterococcus faecium [32])
64 µg/mL: MIC (Escherichia coli [2]) | MIC [25] | MIC [28]
32 µg/mL: MIC (Staphylococcus aureus [24]) | MIC [26] | MIC (Enterococcus faecium [30]) | MIC (Enterococcus faecalis [33])
16 µg/mL: MIC90 [1] | MIC (Staphylococcus aureus [20]) | MIC (Staphylococcus aureus [23]) | MIC (Enterococcus faecalis [34])
1 µg/mL: MIC (Staphylococcus aureus [19])
8 µg/mL: MIC (Staphylococcus aureus [21]) | MIC (Streptococcus pneumoniae)
> 128 µg/mL: MIC (Escherichia coli [3]) | MIC (Escherichia coli [4]) | MIC (Escherichia coli [5]) | MIC (Escherichia coli [6]) | MIC (Klebsiella pneumoniae [7]) | MIC (Klebsiella pneumoniae [8]) | MIC (Klebsiella pneumoniae [9]) | MIC (Klebsiella pneumoniae [10]) | MIC (Klebsiella pneumoniae [11]) | MIC (Klebsiella pneumoniae [13]) | MIC (Pseudomonas aeruginosa [18]) | MIC (Enterococcus faecium [31])

CO/N=C1/CN(c2c(F)cc3c(=O)c(C(=O)O)cn(C4CC4)c3c2OC)CC1CNC1CC1 (centres undefined)
> 32 µg/mL: MIC90 [1]
128 µg/mL: MIC (Escherichia coli [3]) | MIC (Pseudomonas aeruginosa [14]) | MIC (Pseudomonas aeruginosa [15]) | MIC (Pseudomonas aeruginosa [16]) | MIC (Pseudomonas aeruginosa [17]) | MIC (Pseudomonas aeruginosa [18])
> 128 µg/mL: MIC (Escherichia coli [4]) | MIC (Escherichia coli [5]) | MIC (Escherichia coli [6]) | MIC (Klebsiella pneumoniae [7]) | MIC (Klebsiella pneumoniae [8]) | MIC (Klebsiella pneumoniae [9]) | MIC (Klebsiella pneumoniae [10]) | MIC (Klebsiella pneumoniae [11]) | MIC (Klebsiella pneumoniae [12]) | MIC (Klebsiella pneumoniae [13]) | MIC (Staphylococcus aureus [20]) | MIC (Staphylococcus aureus [21]) | MIC (Staphylococcus aureus [22]) | MIC (Staphylococcus aureus [24]) | MIC [25] | MIC [26] | MIC [27] | MIC [28] | MIC [29] | MIC (Enterococcus faecium [30]) | MIC (Enterococcus faecium [31]) | MIC (Enterococcus faecium [32]) | MIC (Enterococcus faecalis [33])
64 µg/mL: MIC (Streptococcus pneumoniae) | MIC (Enterococcus faecalis [34])
8 µg/mL: MIC (Staphylococcus aureus [19])
32 µg/mL: MIC (Escherichia coli [2])
